Active and inactive are the calls of the source. No cut-off for these calls is given here.
Assays:
[1] = tested on: Leishmania donovani; assay: Antiparasitic activity against Leishmania donovani amastigote in mouse peritoneal macrophages assessed as reduction of parasite burden at 10 ug/mL after 96 hrs; assay type: functional, organism-based
[2] = Selectivity index, ratio of IC50 for rat L6 cells to IC50 for Leishmania donovani MHOM/ET/67/L82; assay type: toxicity, cell-based; settings: read-out: Ratio IC50
[3] = tested on: L6; assay: Cytotoxicity against rat L6 cells; assay type: cell-based; settings: for IC50: Rattus norvegicus, L6; for Activity: rat, l6
[4] = tested on: Leishmania donovani; assay: Antileishmanial activity against Leishmania donovani MHOM/ET/67/L82; assay type: functional, organism-based
Outline: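 Tested on axenic amastigote cultures of L. donovani strain MHOM/ET/67/L82. Activity is reported as IC50.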

[5] = tested on: Leishmania donovani; assay: Antileishmanial activity against Leishmania donovani MHOM/ET/67/L82 at 0.8 ug/mL; assay type: functional
[6] = tested on: Trypanosoma cruzi; assay: Antitrypanosomal activity against Trypanosoma cruzi Tulahuen C2C4 at 4.8 ug/mL; assay type: functional
[7] = tested on: Plasmodium falciparum; assay: Antimalarial activity against chloroquine and pyrimethamine-resistant Plasmodium falciparum K1 at 4.8 ug/mL; assay type: functional
[8] = tested on: Leishmania donovani; assay: Antileishmanial activity against Leishmania donovani MHOM/ET/67/L82 at 4.8 ug/mL; assay type: functional

Compound	Activity [1]	selectivity ratio [2]	IC50 [3] [µM]	IC50 [4] [µM]	inhibition at 0.8 µg/mL [5] [%]	Activity [3]	inhibition at 4.8 µg/mL [6] [%]	inhibition at 4.8 µg/mL [7] [%]	inhibition at 4.8 µg/mL [8] [%]
O=C(Nc1c(O)cccc1-c1nc2c(C(=O)O)cccc2o1)c1cc(-c2ccccc2)on1	inactive	152	141	0.93	–	–	–	–	–
Cc1cc(C(=O)Nc2c(O)cccc2-c2nc3c(C(=O)O)cccc3o2)no1	–	–	–	–	< 30	Not Traceable	–	–	–
O=C(Nc1c(O)cccc1-c1nc2c(C(=O)O)cccc2o1)c1cccnc1	–	55	240	4.36	–	–	–	–	–
CCCCCCCCCCCCCCCCOP(=O)([O-])OCC[N+](C)(C)C [MILTEFOSINE]	–	565	147	–	–	–	–	–	–
O=C(Nc1c(O)cccc1-c1nc2c(C(=O)O)cccc2o1)c1ccccn1	inactive	99	30.6	0.31	–	–	–	–	–
O=C(Nc1c(O)cccc1-c1nc2c(C(=O)O)cccc2o1)c1cccc(Cl)c1	–	74	143	1.93	–	–	–	–	–
O=C(Nc1c(O)cccc1-c1nc2c(C(=O)O)cccc2o1)c1cc2ccccc2[nH]1	inactive	312	212	0.68	–	–	–	–	–
O=C(Nc1c(O)cccc1-c1nc2c(C(=O)O)cccc2o1)c1cnccn1	inactive	185	94.4	0.51	–	–	–	–	–
O=C(Nc1c(O)cccc1-c1nc2c(C(=O)O)cccc2o1)c1cc(O)c(O)c(O)c1	–	–	–	–	< 30	Not Traceable	–	–	–
O=C(Nc1ccccc1-c1nc2c(C(=O)O)cccc2o1)c1ccccc1	inactive	118	114	0.96	–	–	–	–	–
O=C(Nc1c(O)cccc1-c1nc2c(C(=O)O)cccc2o1)c1cc(-c2ccccc2)nc2ccccc12	–	92	108	1.17	–	–	–	–	–
O=C(Nc1c(O)cccc1-c1nc2c(C(=O)O)cccc2o1)c1cccnc1Cl	–	–	–	–	< 30	Not Traceable	–	–	–
O=C(Nc1c(O)cccc1-c1nc2c(C(=O)O)cccc2o1)c1ncccc1F	inactive	392	204	0.52	–	–	–	–	–
COc1cccc(-c2nc3c(C(=O)O)cccc3o2)c1NC(=O)c1cccnc1Cl	–	–	–	–	< 30	Not Traceable	–	–	–
O=C(Nc1c(O)cccc1-c1nc2c(C(=O)O)cccc2o1)c1ncccc1O	–	185	14.2	0.08	100	–	96	97	100
COc1cccc(-c2nc3c(C(=O)O)cccc3o2)c1NC(=O)c1cc2ccccc2[nH]1	–	69	211	3.07	–	–	–	–	–
O=C(Nc1c(O)cccc1-c1nc2c(C(=O)O)cccc2o1)c1ccccc1O	inactive	100	85.1	0.85	–	–	–	–	–
O=C(Nc1c(O)cccc1-c1nc2c(C(=O)O)cccc2o1)c1ccc(F)c(F)c1F	–	111	210	1.9	–	–	–	–	–
O=C(Nc1c(O)cccc1-c1nc2c(C(=O)O)cccc2o1)c1ccccc1	–	> 138	> 240	1.73	–	–	–	–	–

Reference: ChEMBL document CHEMBL1140210, “In pursuit of natural product leads: synthesis and biological evaluation of 2-[3-hydroxy-2-[(3-hydroxypyridine-2-carbonyl)amino]phenyl]benzoxazole-4-carboxylic acid (A-33853) and its analogues: discovery of N-(2-benzoxazol-2-ylphenyl)benzamides as novel antileishmanial chemotypes” (J Med Chem, 2008)
